Assay results: ChEMBL document CHEMBL3259690, “Synthesis, structure-activity relationships, and biological studies of chromenochalcones as potential antileishmanial agents” (J Med Chem, 2014)
Calls of active or inactive are those of the source. No cut-off for these calls is given here.

Key:
Leishmania donovani [1] = test: Antileishmanial activity against Leishmania donovani MHOM/IN/80/Dd8 amastigotes infected in syrian golden hamster assessed as decrease in parasite count in spleen at 50 mg/kg/day, po for 5 days measured on day 7 after last dose administration by giemsa staining; assay type: functional; details: MHOM/IN/80/Dd8, Spleen
Summary of the method: (§1)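 Golden hamsters of either sex infected intracardially with 1 × 10⁷ L. donovani Dd8 amastigotes. After 15−20 days, pretreatment spleen biopsy; animals with +1 grade infection (5−10 amastigotes/100 spleen cell nuclei) used, 5−6 per compound. Aqueous suspensions dosed IP or PO for 5−10 consecutive days starting 2 days after biopsy. Splenic biopsies on day 7 and 28 after last dose, Giemsa counts; PI = 100 − [(ANAT×100)/(INAT×TIUC)].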

Leishmania donovani [2] = test: Antileishmanial activity against Leishmania donovani MHOM/IN/80/Dd8 amastigotes infected in syrian golden hamster assessed as decrease in parasite count in spleen at 100 mg/kg/day, po for 5 days measured on day 7 after last dose administration by giemsa staining; assay type: functional; details: MHOM/IN/80/Dd8, Spleen; summary of the method: as §1
Leishmania donovani [3] = test: Antileishmanial activity against Leishmania donovani MHOM/IN/80/Dd8 amastigotes infected in syrian golden hamster assessed as decrease in parasite count in spleen at 100 mg/kg/day, po for 5 days measured on day 28 after last dose administration by giemsa staining; assay type: functional; details: MHOM/IN/80/Dd8, Spleen; summary of the method: as §1
Leishmania donovani [4] = test: Induction of early apoptosis in Leishmania donovani MHOM/IN/80/Dd8 promastigotes at 0.78 uM after 6 hrs by Annexin V-FITC/propidium iodide staining based flow cytometry (reference value: 13.70%); assay type: functional
Leishmania donovani [5] = test: Induction of early apoptosis in Leishmania donovani MHOM/IN/80/Dd8 promastigotes at 0.78 uM after 48 hrs by Annexin V-FITC/propidium iodide staining based flow cytometry (reference value: 13.70%); assay type: functional
Leishmania donovani [6] = test: Induction of early apoptosis in Leishmania donovani MHOM/IN/80/Dd8 promastigotes at 0.78 uM after 72 hrs by Annexin V-FITC/propidium iodide staining based flow cytometry (reference value: 13.70%); assay type: functional
Leishmania donovani [7] = test: Induction of apoptosis in Leishmania donovani MHOM/IN/80/Dd8 promastigotes assessed as drop in mitochondrial membrane potential at 0.78 uM after 48 hrs by JC-1 dye based flow cytometry (reference value: 5.87%); assay type: functional
Leishmania donovani [8] = test: Induction of apoptosis in Leishmania donovani MHOM/IN/80/Dd8 promastigotes assessed as drop in mitochondrial membrane potential at 0.78 uM after 72 hrs by JC-1 dye based flow cytometry (reference value: 5.87%); assay type: functional
J774.A1 [9] = test: Increase in IL-12 production in mouse J774A1 cells infected with Leishmania donovani at IC50 concentration after 24 hrs by sandwich ELISA relative to control; assay type: functional
Summary of the method: (§2)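 J774A.1 macrophages (1 × 10⁶) infected with Leishmania at 1:10, treated in 6-well plates at the compound's IC₅₀ concentration, 37 °C, CO₂. Supernatants from normal, infected-untreated and infected-treated cells collected after 24 h. IL-12, TNF-α, IL-10 and TGF-β measured by sandwich ELISA at 450 nm, in pg/mL. Two independent experiments in duplicate, mean ± SD; Student's t test against infected control.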

J774.A1 [10] = test: Increase in TNF-alpha production in mouse J774A1 cells infected with Leishmania donovani at IC50 concentration after 24 hrs by sandwich ELISA relative to control; assay type: functional; summary of the method: as §2
J774.A1 [11] = test: Decrease in IL-10 production in mouse J774A1 cells infected with Leishmania donovani at IC50 concentration after 24 hrs by sandwich ELISA relative to control; assay type: functional; summary of the method: as §2
J774.A1 [12] = test: Decrease in TGF-beta production in mouse J774A1 cells infected with Leishmania donovani at IC50 concentration after 24 hrs by sandwich ELISA relative to control; assay type: functional; summary of the method: as §2
[13] = Stability of the compound in simulated gastric fluid at 10 uM by HPLC-UV analysis; assay type: physicochemical; details: simulated gi fluid
Summary of the method: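 Simulated gastric and intestinal fluids made to USP specifications. Compound at 10 μM incubated in SGF sampled at 0, 15, 30 and 60 min, and in SIF at 0, 30, 60, 90 and 120 min. Mean ± SEM.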

[14] = Half life in syrian golden hamster liver S9 fraction at 10 uM in presence of NADPH; assay type: ADME, subcellular, Mesocricetus auratus
Summary of the method: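 Hamster liver S9 (2 mg/mL protein), 50 mM Tris, 20 mM MgCl₂, 2 mM NADPH preincubated 10 min, then compound added at 10 μM final (1% organic) at 37 °C in triplicate. Sampled 0−60 min; no-NADPH control sampled at 0, 15, 30 and 60 min. Quenched with ice-cold methanol, extracted by LLE. Data as % parent remaining versus 0 min; testosterone as positive control.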

[15] = Tmax in Syrian golden hamster at 100 mg/kg, po administered via gavage as single dose by HPLC-UV analysis; assay type: ADME, organism-based, Mesocricetus auratus; parameters: dose 100 mg/kg, route oral; details: in vivo
Summary of the method: (§3)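 Male Syrian golden hamsters (100 ± 15 g) given a single oral dose of 100 mg/kg. Plasma stored at −70 °C and assayed by HPLC-UV. Concentration–time profiles analysed non-compartmentally; values mean ± SD.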

[16] = Cmax in Syrian golden hamster at 100 mg/kg, po administered via gavage as single dose by HPLC-UV analysis; assay type: ADME, organism-based, Mesocricetus auratus; parameters: dose 100 mg/kg, route oral; details: in vivo; summary of the method: as §3
[17] = AUC (0 to infinity) in Syrian golden hamster at 100 mg/kg, po administered via gavage as single dose by HPLC-UV analysis; assay type: ADME, organism-based, Mesocricetus auratus; parameters: time infinity, dose 100 mg/kg, route oral; details: plasma
[18] = Apparent oral clearance in Syrian golden hamster at 100 mg/kg, po administered via gavage as single dose by HPLC-UV analysis; assay type: ADME, organism-based, Mesocricetus auratus; parameters: dose 100 mg/kg, route oral; details: in vivo; summary of the method: as §3
[19] = Apparent oral volume of distribution in Syrian golden hamster at 100 mg/kg, po administered via gavage as single dose by HPLC-UV analysis; assay type: ADME, organism-based, Mesocricetus auratus; parameters: dose 100 mg/kg, route oral; details: in vivo; summary of the method: as §3
Leishmania donovani [20] = test: Induction of necrosis in Leishmania donovani MHOM/IN/80/Dd8 promastigotes at 0.78 uM after 72 hrs by Annexin V-FITC/propidium iodide staining based flow cytometry; assay type: functional, organism-based
Albumin = Albumin (Bos taurus, UniProt P02769); test: Binding affinity to bovine serum albumin at 1 mmol/L by fluorescence spectrophotometer analysis; assay type: ADME; details: cattle, isolated protein, 1000 µM
Summary of the method: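 BSA at 1.00 × 10⁻⁵ mol/L in 0.10 M Tris-HCl, pH 7.4, titrated with successive additions of 1.00 × 10⁻³ mol/L compound stock. Excitation at 280 nm, emission recorded 300−450 nm. Quenching analysed by Stern–Volmer and modified Stern–Volmer equations (τ₀ = 10⁻⁸ s).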

Leishmania donovani [21] = test: Antileishmanial activity against intracellular amastigote form of Leishmania donovani MHOM/IN/80/Dd8 expressing luciferase gene infected in mouse J774A1 cells after 72 hrs by luminescence analysis; assay type: functional, organism-based; details: MHOM/IN/80/Dd8, J774.A1, 72 h
Summary of the method: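 J774A.1 macrophages (4 × 10⁴/mL, RPMI-1640 + 10% HIFBS, 37 °C, 5% CO₂), after 24 h infected with stationary-phase luciferase promastigotes (4 × 10⁵/mL). Free parasites washed off after 24 h. Compound added at up to 7 dilutions from 40 μM for 72 h. Luminescence read after Steady Glo in PBS. IC₅₀ from four-parameter Hill fit; at least duplicate measurements.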

Albumin, sequence (P02769 whole entry): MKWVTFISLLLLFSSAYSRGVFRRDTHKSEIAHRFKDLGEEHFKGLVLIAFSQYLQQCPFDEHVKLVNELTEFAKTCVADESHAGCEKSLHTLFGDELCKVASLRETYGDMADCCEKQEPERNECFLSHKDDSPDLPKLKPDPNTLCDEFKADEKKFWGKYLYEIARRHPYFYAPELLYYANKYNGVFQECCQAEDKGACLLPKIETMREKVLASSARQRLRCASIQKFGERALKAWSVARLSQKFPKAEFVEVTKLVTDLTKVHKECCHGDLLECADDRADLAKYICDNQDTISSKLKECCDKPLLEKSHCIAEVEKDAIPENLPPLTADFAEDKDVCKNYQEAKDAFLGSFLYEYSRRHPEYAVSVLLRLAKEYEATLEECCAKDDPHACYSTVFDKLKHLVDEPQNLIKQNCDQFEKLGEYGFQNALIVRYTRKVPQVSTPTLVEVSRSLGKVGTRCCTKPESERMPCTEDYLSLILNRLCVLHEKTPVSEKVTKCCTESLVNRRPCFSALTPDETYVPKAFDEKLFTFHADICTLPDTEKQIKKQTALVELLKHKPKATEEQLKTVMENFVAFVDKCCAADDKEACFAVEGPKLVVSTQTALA

Stability [13]: Stable
half-life at 10 µM [14]: 37.8 min
Tmax [15]: 37.5 min
Cmax [16]: 820 ng/mL
AUC(0-inf) [17]: 3700 ng·h/mL
CL/F [18]: 464 mL/min/kg
Vd/F [19]: 392 L/kg
KSV (Albumin): 2.7 ×10⁵ L/mol
Kq (Albumin): 2.7 ×10¹³ L/mol/s
IC50 (Leishmania donovani [21]): 5.4 µM
SMILES: CC(C)=CCCC1(C)C=Cc2c(ccc(C(=O)/C=C/c3cccnc3)c2O)O1 (stereo not drawn)
inhibition in vivo at 50 mg/kg/day (Leishmania donovani [1]): 49%
inhibition in vivo at 100 mg/kg/day (Leishmania donovani [2]): 84.7%
inhibition in vivo at 100 mg/kg/day (Leishmania donovani [3]): 84.5%
Activity (Leishmania donovani [4]): 27.04%
Activity (Leishmania donovani [5]): 37.62%
Activity (Leishmania donovani [6]): 66.14%
Activity (Leishmania donovani [7]): 61.67%
Activity (Leishmania donovani [8]): 69.59%
fold change (FC) (J774.A1 [9]): 16
fold change (FC) (J774.A1 [10]): 11.6
fold change (FC) (J774.A1 [11]): 7.11
fold change (FC) (J774.A1 [12]): 4.08
Activity (Leishmania donovani [20]): inactive
